Published values gathered from unrelated publications.
PIK3CB: Phosphatidylinositol 4,5-bisphosphate 3-kinase catalytic subunit beta isoform (PIK3CB, Homo sapiens, UniProt P42338)
KDR: Vascular endothelial growth factor receptor 2 (KDR, Homo sapiens, UniProt P35968)
DNA polymerase catalytic subunit: DNA polymerase catalytic subunit (Human cytomegalovirus, UniProt P08546)
Histone acetyltransferase KAT6B: Histone acetyltransferase KAT6B (Homo sapiens, UniProt Q8WYB5)
PIK3CA: Phosphatidylinositol 4,5-bisphosphate 3-kinase catalytic subunit alpha isoform (PIK3CA, Homo sapiens, UniProt P42336)
Trpm7: Transient receptor potential cation channel subfamily M member 7 (Trpm7, Mus musculus, UniProt Q923J1)
NOX5: NADPH oxidase 5 (NOX5, Homo sapiens, UniProt Q96PH1)

| SMILES | target | test | setting | IC50 [µM] |
| --- | --- | --- | --- | --- |
| COc1cc2ncnc(Nc3ccc4c(c3)/C(=C/c3cccc(Cl)c3)C(=O)N4C)c2cc1OC | PIK3CB | enzyme activity, inhibitor, ADP detection | – | 0.11 |
| O=C(Nc1ccccc1)Nc1ccc(Oc2nnc(-c3ccc(Cl)cc3)c3ccccc23)cc1 | KDR | cell-free assay, inhibitor | – | 0.195 |
| CC1(F)CN(C(=O)Cn2c(=O)c(C(=O)NCc3ccc(Cl)cc3)cc3nc(N4CCCC4=O)cnc32)C1 | DNA polymerase catalytic subunit | enzyme activity, inhibitor | – | 0.207 |
| O=C(O)Cc1csc(NC(=O)c2cc3ccccc3[nH]2)n1 | KDR | enzyme activity, inhibitor, ELISA | – | 1.21 |
| CCCOc1ccc2cc(C(=O)NS(=O)(=O)c3ccccc3-c3ccccc3)oc2c1 | Histone acetyltransferase KAT6B | enzyme activity, inhibitor, TR-FRET | – | 12.2 |
| Cc1nc(Nc2ccc3c(c2)/C(=C/c2ccccc2Cl)C(=O)N3)c2ccccc2n1 | PIK3CA | enzyme activity, inhibitor, ADP detection | – | 0.0277 |
| c1ccc2c(c1)CCC[C@H]2Nc1nc2ccccc2[nH]1 | Trpm7 | calcium signal | – | 1.13 |
| COc1cnc2c(cc(C(=O)NCc3ccc(Cl)cc3)c(=O)n2CC(=O)N2CC(C)(F)C2)n1 | DNA polymerase catalytic subunit | enzyme activity, inhibitor | – | 0.954 |
| CCOc1cccc(-c2cccc(Cl)c2)c1S(=O)(=O)NC(=O)c1cc2c(C)cc(OC)cc2o1 | Histone acetyltransferase KAT6B | enzyme activity, inhibitor, TR-FRET | – | 0.025 |
| Cc1coc2c1C(=O)C(=O)c1c-2ccc2c1CCCC2(C)CO (stereo not drawn) | NOX5 | enzyme activity, inhibitor | – | 5.2 |
| CCCOc1ccccc1S(=O)(=O)NC(=O)c1cc2c(C)cc(OC)cc2o1 | Histone acetyltransferase KAT6B | enzyme activity, inhibitor, TR-FRET | – | 0.061 |
| CNC(=O)c1cnc(Nc2ccccc2C)c(NC(=O)c2cc(F)cc(C(F)(F)F)c2)c1 | Phosphatidylinositol 4,5-bisphosphate 3-kinase catalytic subunit alpha isoform (PIK3CA, Homo sapiens, UniProt P42336, H1047R) | enzyme activity, inhibitor | with preincubation | 0.334 |
| O=c1oc(-c2ccco2)nc2ccccc12 | Cathepsin G (CTSG, Homo sapiens, UniProt P08311) | enzyme activity, inhibitor, absorbance | pH 7.4 | 0.84 |
| CC(=NNC(N)=S)c1ccc(Nc2nnc(-c3ccc(Cl)cc3)c3ccccc23)cc1 | KDR | cell-free assay, inhibitor | – | 0.375 |
| COc1cc2ncnc(Nc3ccc4c(c3)/C(=C/c3ccccc3)C(=O)N4C)c2cc1OC | PIK3CB | enzyme activity, inhibitor, ADP detection | – | 0.506 |
| Cc1coc2c1C(=O)C(=O)c1c-2ccc2c(C)cccc12 | NOX5 | enzyme activity, inhibitor | – | 3.9 |
| COc1cc(C)c2cc(C(=O)NS(=O)(=O)c3ccc(-c4ccccc4)cc3)oc2c1 | Histone acetyltransferase KAT6B | enzyme activity, inhibitor, TR-FRET | – | 0.161 |
| COc1cc2ncnc(N(C)c3ccc4c(c3)/C(=C/c3cccc(Cl)c3)C(=O)N4C)c2cc1OC | PIK3CA | enzyme activity, inhibitor, ADP detection | – | > 1 |
| N#Cc1ccc(COC[C@H]2O[C@@H](n3c(NCc4ccc(Cl)c(Cl)c4)nc4c(N)ncnc43)[C@H](O)[C@@H]2O)cc1 | Trpm7 | calcium signal | – | 0.3 |
| Cc1nc(Nc2ccc3c(c2)C(C)(C)C(=O)N3C)c2ccccc2n1 | PIK3CB | enzyme activity, inhibitor, ADP detection | – | 0.182 |
| COc1cc(C)c2cc(C(=O)NS(=O)(=O)c3ccc(C)cc3)oc2c1 | Histone acetyltransferase KAT6B | enzyme activity, inhibitor, TR-FRET | – | 0.262 |
| Cc1nc(N(C)c2ccc3c(c2)/C(=C/c2ccccc2Cl)C(=O)N3C)c2ccccc2n1 | PIK3CA | enzyme activity, inhibitor, ADP detection | – | 0.0534 |
| CNCCN1CCN(c2cnc3c(cc(C(=O)NCc4ccc(Cl)cc4)c(=O)n3CC(=O)N3CC(C)(F)C3)n2)C1=O | DNA polymerase catalytic subunit | enzyme activity, inhibitor | – | 0.571 |
| COc1cc(C)c2cc(C(=O)NS(=O)(=O)c3ccccc3OC)oc2c1 | Histone acetyltransferase KAT6B | enzyme activity, inhibitor, TR-FRET | – | 0.068 |
| Cc1nc(N(Cc2ccccc2)c2ccc3c(c2)/C(=C/c2ccccc2)C(=O)N3Cc2ccccc2)c2ccccc2n1 (mixture of isomers) | PIK3CA | enzyme activity, inhibitor, ADP detection | – | 0.00911 |
| COc1cc(C)c2cc(C(=O)NS(=O)(=O)c3cccc4ccc(C)nc34)oc2c1 | Histone acetyltransferase KAT6B | enzyme activity, inhibitor, TR-FRET | – | 0.022 |
| Cc1nc(Nc2ccc3c(c2)C(C)(C)C(=O)N3)c2ccccc2n1 | PIK3CA | enzyme activity, inhibitor, ADP detection | – | 0.195 |
